The values that follow come from PMC4750707 (Antimicrobial Agents and Chemotherapy, 2016).

In brackets after ≈: the same amount, converted by molar mass.

One assay has as its target S. pneumoniae PBP2X (Streptococcus pneumoniae, UniProt P59676). Nature of the assay: PBP competition assay with Bocillin FL. The assay is classed as binding. The method in brief:
(§1)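 S. pneumoniae R6 was grown on blood agar at 37°C under 5% CO2, then in BHI with agitation to A600 ~1.0. Cells in KPN buffer pH 7.5 were lysozyme-treated and French-pressed; membranes (30–40 μg protein) were used. Test compound 10 min at 30°C, then Bocillin FL 100 μM final for 20 min. SDS-PAGE fluorescence; IC50 from three assays of six concentrations.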

The target in a further assay is H. influenzae PBP2 (Haemophilus influenzae, UniProt P44469). Nature of the assay: PBP competition assay with Bocillin FL. In kind it is binding. The method in brief:
(§2)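 H. influenzae Rd grown in supplemented BHI at 35°C (A600 0.6–0.7). Cells in KPN buffer (20 mM K-phosphate, 140 mM NaCl, pH 7.5), lysozyme-treated 30 min, French-pressed; membranes at 150,000 × g. Used 100–120 μg membrane protein. Test compound 10 min at 30°C, then Bocillin FL 100 μM final for 20 min. Gel fluorescence band volumes; IC50 from three assays of six concentrations.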

For a further assay, the target named is S. pneumoniae PBP1a/b. Nature of the assay: PBP competition assay with Bocillin FL. In kind it is binding, Streptococcus pneumoniae. As to conditions: S. pneumoniae R6 membranes; Bocillin FL 100 μM. In a few lines: as §1
The next assay addresses H. influenzae PBP1b (Haemophilus influenzae, UniProt P45345). Description: PBP competition assay with Bocillin FL. In kind it is binding. In a few lines: as §2
Another assay relates to H. influenzae. Nature of the assay: Broth microdilution MIC. In kind it is cell-based. To be noted: Haemophilus influenzae. The method in brief:
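MICs by CLSI broth microdilution in cation-adjusted Mueller-Hinton broth. Strains grown in BHI broth at 35°C: E. coli K-12, P. aeruginosa 1771 and S. aureus ATCC 29213. H. influenzae Rd grown in BHI with Haemophilus test medium supplement (hemin and β-NAD, 15 μg/ml each).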

A further assay has as its system S. pneumoniae. Description: Broth microdilution MIC. In kind it is cell-based. As to conditions: Streptococcus pneumoniae. The method in brief:
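MICs by CLSI broth microdilution in cation-adjusted Mueller-Hinton broth plus 2.5% lysed horse blood. S. pneumoniae R6 grown on blood agar at 37°C under 5% CO2.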
A general note: In broth dilution the organism is exposed to a series of concentrations in liquid medium.

The target in another assay is H. influenzae PBP5 (Haemophilus influenzae, UniProt P44466). Nature of the assay: PBP competition assay with Bocillin FL. In kind it is binding. The method in brief: as §2
A further assay deals with H. influenzae PBP3a/b (Haemophilus influenzae, UniProt P45059). Description: PBP competition assay with Bocillin FL. In kind it is binding. The method in brief: as §2
The next assay addresses H. influenzae PBP4 (Haemophilus influenzae, UniProt P45161). Description: PBP competition assay with Bocillin FL. The assay is classed as binding. The method in brief: as §2
For the next assay, the target named is H. influenzae PBP1a (Haemophilus influenzae, UniProt P31776). Description: PBP competition assay with Bocillin FL. The assay is classed as binding. The method in brief:
as §2

As a reminder, the IC50 is the concentration at which inhibition is half-maximal. A low value points to greater potency in that assay.

Sequence of H. influenzae PBP4 (P45161 27-479): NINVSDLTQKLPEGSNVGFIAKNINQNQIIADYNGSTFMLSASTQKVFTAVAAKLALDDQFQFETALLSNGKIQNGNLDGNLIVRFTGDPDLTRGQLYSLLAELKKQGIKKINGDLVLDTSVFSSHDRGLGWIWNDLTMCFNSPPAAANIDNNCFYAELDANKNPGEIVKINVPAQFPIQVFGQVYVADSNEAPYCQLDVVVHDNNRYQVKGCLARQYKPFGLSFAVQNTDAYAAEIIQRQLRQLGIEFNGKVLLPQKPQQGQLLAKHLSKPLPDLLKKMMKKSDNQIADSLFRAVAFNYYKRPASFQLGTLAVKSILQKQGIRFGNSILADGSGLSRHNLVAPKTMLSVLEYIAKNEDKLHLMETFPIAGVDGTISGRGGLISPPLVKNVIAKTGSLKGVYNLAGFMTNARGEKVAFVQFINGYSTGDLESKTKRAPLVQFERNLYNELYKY
Sequence of H. influenzae PBP5 (P44466 19-393): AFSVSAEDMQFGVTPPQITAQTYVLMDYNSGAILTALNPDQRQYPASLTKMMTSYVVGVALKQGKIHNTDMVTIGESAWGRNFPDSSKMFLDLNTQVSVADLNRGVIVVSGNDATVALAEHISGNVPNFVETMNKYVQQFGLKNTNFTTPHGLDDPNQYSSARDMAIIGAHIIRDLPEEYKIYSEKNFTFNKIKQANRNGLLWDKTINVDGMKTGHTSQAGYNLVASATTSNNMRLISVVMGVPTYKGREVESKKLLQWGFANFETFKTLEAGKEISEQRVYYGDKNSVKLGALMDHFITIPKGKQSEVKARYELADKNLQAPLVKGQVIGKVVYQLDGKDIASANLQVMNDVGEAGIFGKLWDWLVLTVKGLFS
Sequence of S. pneumoniae PBP2X (P59676 whole entry): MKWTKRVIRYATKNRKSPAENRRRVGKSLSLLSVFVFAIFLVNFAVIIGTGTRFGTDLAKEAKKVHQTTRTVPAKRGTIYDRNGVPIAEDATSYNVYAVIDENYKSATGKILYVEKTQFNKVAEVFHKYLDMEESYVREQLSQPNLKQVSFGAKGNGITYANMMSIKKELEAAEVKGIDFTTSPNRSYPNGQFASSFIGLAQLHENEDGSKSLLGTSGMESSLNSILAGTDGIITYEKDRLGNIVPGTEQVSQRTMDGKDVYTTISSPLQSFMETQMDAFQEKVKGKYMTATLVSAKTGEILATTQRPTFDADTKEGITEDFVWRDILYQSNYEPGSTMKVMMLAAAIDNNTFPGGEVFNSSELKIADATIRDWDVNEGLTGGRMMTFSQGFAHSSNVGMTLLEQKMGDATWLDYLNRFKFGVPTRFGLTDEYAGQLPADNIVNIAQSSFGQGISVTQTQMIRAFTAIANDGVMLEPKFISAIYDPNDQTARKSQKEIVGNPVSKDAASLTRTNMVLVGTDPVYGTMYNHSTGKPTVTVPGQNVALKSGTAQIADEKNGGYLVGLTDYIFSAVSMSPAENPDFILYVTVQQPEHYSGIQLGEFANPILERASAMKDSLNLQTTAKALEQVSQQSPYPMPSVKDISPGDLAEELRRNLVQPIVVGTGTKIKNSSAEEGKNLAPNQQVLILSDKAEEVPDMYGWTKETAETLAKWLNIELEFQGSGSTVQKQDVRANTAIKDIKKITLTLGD
Sequence of H. influenzae PBP2 (P44469 whole entry): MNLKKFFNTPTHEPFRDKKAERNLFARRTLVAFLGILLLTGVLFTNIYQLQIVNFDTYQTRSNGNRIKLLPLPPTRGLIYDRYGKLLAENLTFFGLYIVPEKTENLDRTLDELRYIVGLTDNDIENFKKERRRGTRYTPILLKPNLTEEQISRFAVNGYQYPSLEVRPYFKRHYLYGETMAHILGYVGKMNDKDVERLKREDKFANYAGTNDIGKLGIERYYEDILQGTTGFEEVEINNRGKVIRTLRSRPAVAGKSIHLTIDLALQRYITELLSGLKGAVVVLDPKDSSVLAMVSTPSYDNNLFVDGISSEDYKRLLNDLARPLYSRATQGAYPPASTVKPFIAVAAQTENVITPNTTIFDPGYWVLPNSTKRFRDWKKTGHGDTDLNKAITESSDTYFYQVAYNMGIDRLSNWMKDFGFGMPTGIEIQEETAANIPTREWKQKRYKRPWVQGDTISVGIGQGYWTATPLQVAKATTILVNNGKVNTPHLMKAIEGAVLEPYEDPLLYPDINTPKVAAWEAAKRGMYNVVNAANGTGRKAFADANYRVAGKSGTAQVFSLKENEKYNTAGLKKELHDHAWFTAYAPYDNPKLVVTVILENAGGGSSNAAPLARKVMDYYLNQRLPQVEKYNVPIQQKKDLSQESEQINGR
Sequence of H. influenzae PBP1a (P31776 whole entry): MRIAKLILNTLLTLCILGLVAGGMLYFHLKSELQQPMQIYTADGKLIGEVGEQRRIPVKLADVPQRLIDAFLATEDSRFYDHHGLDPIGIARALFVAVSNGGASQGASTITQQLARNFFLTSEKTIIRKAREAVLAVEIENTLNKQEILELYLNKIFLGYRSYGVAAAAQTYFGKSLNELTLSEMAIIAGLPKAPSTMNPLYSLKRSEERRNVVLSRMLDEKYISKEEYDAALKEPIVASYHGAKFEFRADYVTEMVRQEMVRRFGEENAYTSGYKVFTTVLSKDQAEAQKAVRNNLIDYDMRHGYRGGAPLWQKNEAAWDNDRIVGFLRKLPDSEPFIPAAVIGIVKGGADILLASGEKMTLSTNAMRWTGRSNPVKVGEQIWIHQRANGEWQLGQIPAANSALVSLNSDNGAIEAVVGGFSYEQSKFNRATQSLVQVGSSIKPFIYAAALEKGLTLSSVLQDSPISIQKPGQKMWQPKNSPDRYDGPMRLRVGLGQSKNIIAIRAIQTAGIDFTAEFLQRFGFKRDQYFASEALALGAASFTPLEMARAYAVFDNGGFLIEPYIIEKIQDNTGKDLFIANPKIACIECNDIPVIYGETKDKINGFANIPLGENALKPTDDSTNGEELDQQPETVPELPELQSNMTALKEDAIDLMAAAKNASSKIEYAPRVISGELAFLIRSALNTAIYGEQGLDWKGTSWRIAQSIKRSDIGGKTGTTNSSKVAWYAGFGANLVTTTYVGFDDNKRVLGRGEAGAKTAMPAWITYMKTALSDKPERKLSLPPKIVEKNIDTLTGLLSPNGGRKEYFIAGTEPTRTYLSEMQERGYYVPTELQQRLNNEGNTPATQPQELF
Sequence of H. influenzae PBP1b (P45345 whole entry): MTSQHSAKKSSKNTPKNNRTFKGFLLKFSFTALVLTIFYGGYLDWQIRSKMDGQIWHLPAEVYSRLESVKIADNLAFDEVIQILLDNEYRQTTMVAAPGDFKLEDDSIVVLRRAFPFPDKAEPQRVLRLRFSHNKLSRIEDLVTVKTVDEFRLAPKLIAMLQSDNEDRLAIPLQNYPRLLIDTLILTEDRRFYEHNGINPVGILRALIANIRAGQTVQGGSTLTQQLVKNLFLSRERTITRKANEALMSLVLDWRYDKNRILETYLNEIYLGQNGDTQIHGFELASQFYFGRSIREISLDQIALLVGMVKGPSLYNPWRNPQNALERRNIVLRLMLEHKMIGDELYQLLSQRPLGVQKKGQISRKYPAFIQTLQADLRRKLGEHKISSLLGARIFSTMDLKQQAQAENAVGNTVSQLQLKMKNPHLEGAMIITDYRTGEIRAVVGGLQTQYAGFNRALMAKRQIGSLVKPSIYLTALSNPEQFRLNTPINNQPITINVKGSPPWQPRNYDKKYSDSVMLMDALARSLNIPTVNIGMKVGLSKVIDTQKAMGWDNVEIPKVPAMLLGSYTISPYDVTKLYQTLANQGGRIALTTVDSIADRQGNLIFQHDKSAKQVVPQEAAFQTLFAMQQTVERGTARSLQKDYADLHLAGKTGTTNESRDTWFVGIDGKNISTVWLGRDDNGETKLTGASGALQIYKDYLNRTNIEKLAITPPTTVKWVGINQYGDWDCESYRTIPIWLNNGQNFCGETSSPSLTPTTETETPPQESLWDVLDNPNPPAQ
Sequence of H. influenzae PBP3a/b (P45059 66-580 limits assumed): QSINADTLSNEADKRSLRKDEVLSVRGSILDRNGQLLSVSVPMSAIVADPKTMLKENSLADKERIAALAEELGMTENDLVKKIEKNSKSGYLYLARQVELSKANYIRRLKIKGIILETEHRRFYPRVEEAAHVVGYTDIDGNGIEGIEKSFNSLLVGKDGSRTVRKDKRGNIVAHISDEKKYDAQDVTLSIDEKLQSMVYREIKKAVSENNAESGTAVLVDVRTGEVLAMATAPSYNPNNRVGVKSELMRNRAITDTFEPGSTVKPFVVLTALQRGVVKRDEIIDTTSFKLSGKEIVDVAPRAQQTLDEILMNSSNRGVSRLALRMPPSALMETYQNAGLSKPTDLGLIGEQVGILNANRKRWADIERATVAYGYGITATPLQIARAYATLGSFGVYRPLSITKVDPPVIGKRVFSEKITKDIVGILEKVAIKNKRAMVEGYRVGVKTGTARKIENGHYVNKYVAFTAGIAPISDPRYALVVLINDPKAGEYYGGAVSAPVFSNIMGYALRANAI

For `NC(=O)[C@@H]1CC[C@@H]2CN1C(=O)N2OS(=O)(=O)O` [AVI, avibactam], the IC50 at S. pneumoniae PBP2X is over 241 µM; at H. influenzae PBP2, 11.3 µM; on H. influenzae PBP1b it was over 121 µM; at H. influenzae PBP5, over 121 µM; on H. influenzae PBP3a/b, over 121 µM; at H. influenzae PBP4 it was over 121 µM. For the same molecule, on H. influenzae PBP1a, the IC50 is over 121 µM. In addition, at S. pneumoniae PBP1a/b, the “Relative binding (IC50) for PBP 1a/b” value is over 64 µg/mL. Further, the figures for the MIC against H. influenzae and with S. pneumoniae were 64 µg/mL (≈ 241 µM) and 256 µg/mL (≈ 965 µM), respectively.
